“Also recorded” adds a separate entry of the source. Where two headings read alike, the source gives them in different places.
Tests used:
[1] = Plasma pharmacokinetics of ABT-384 and metabolites after five daily doses; assay type: in vivo, human
[2] = CSF pharmacokinetics of ABT-384 and acid metabolite after five daily doses; assay type: in vivo, human; conditions: for CSF levels as percent of the free plasma levels / CSF levels as percent of the total plasma levels: 1-50 mg QD for 5 days; for CSF/free plasma exposure ratio: across the dose range tested (1-50 mg QD)
How it was run: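 Two subjects received 50 mg QD for 5 days. CSF was drawn by catheter before dosing, every 30 min for 8 h, and at 9, 12, 16 and 24 h. Other subjects were sampled hourly during the D4 cortisol infusions plus set post-dose times. Parent and acid metabolite were measured by validated HPLC–MS with D6 stable-label internal standards, injected directly without online solid-phase extraction.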

[3] = biological target: T1, 11-beta-hydroxysteroid dehydrogenase type 1 (HSD-1) (Homo sapiens, UniProt P28845); assay type: in vivo; conditions: regimens of 1-50 mg ABT-384 QD for 5 days, spot urine
[4] = biological target: T1, 11-beta-hydroxysteroid dehydrogenase type 1 (HSD-1); assay type: in vivo
How it was run: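 During primed continuous D4 cortisol infusions after five daily doses, plasma was collected hourly. Labeled cortisol and cortisone were measured by mass spectrometry, and the plasma D3 cortisol/D3 cortisone ratio served as a measure of total-body HSD-1 activity.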

[5] = biological target: T1, 11-beta-hydroxysteroid dehydrogenase type 1 (HSD-1); test: Peripheral HSD-1 inhibition: 1-; assay type: in vivo
How it was run: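 Plasma was sampled hourly during two 8 h D4 cortisol infusions on Days 5–6, after 5 days of once-daily dosing. Inhibition = 1 − (plasma D3 cortisol/plasma D4 cortisol), where 1 approximates the steady-state ratio seen in untreated control subjects. Values are given per time point across both infusions (16 time points).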

[6] = biological target: T1, 11-beta-hydroxysteroid dehydrogenase type 1 (HSD-1); assay type: in vivo; remark: listed apart in the source
[7] = Safety and tolerability in the clinical study; assay type: in vivo, human
How it was run: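 This open-label, single-site multiple-dose study ran 1–50 mg QD for 5 days. Subjects were confined from Day −1 until at least 48 h after CSF catheter removal, and adverse events were recorded until 30 days after the last dose.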

HSD-1 = HSD-1 (Homo sapiens, UniProt P28845); test: HSD-1 binding and dissociation kinetics in vitro; conditions: data on file
[8] = Preclinical tissue distribution, liver relative to plasma; assay type: in vivo; conditions: rats; data on file
[9] = as above; assay type: in vivo; conditions: monkeys; data on file
[10] = biological target: T1, 11-beta-hydroxysteroid dehydrogenase type 1 (HSD-1); conditions: cited from earlier work
[11] = 1 mg ABT-384 QD for 7 days; cited from earlier work
[12] = daily doses up to 100 mg, healthy volunteers and elderly subjects; cited from earlier work
[13] = 1-50 mg ABT-384 QD for 5 days, healthy men

T1 sequence (P28845 whole entry): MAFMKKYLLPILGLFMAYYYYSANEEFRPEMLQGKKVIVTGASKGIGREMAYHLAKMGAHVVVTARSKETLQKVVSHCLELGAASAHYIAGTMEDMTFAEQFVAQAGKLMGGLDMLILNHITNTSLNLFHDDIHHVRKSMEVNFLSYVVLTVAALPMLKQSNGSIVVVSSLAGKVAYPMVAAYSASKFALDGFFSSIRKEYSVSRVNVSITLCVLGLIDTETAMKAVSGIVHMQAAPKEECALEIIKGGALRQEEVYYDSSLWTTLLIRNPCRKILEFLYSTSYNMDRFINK
HSD-1, sequence (P28845 whole entry): as above

With `CC(C)(C(=O)NC1C2CC3CC1CC(C(N)=O)(C3)C2)N1CCN(c2ccc(C(F)(F)F)cn2)CC1` (centres unmarked) [ABT-384] the “time to peak levels in the plasma” value ([1]; after last dose on Day 5, 1-50 mg QD) was 1.5 to 3 h, the “plasma Cmax at which full peripheral HSD-1 inhibition was observed” value ([1]; man) was roughly 2 ng/mL and the “CSF levels as percent of the free plasma levels” value [2] was 10–50%. For the same molecule, the “CSF levels as percent of the total plasma levels” value [2] was 0.3–1%, the “CSF/free plasma exposure ratio” value [2] was “less than 0.5” and the “time to peak levels in the CSF” value ([2]; after last dose on Day 5) was 2.5 to 5 h. The “hepatic HSD-1 inhibition” value [3] was “full hepatic HSD-1 inhibition”, the “peripheral HSD-1 inhibition” value ([4]; 1 mg QD, each hour from 33 to 40 h after the last dose) was 81–87% and the “peripheral HSD-1 inhibition” value ([4]; ABT-384 1 mg daily, five daily doses, up to 40 h after last dose) was no less than 81%. For the same molecule, the “peripheral HSD-1 inhibition” value ([4]; ABT-384 regimens ⩾2 mg daily, five daily doses, up to 40 h after last dose) was no less than 88%, the “HSD-1 inhibition predicted from plasma Cmax” value ([4]; plasma Cmax ~2 ng ml^−1, assuming reversible inhibition, in the absence of preferential tissue distribution) was roughly 60% and the “peripheral HSD-1 inhibition” value ([5]; 1 mg regimen, at 40 h after the last dose) was roughly 86%. The “peripheral HSD-1 inhibition” value ([5]; 1 mg regimen, each of eight time points up to 8 h after the last dose) was roughly 90%, the “peripheral HSD-1 inhibition” value ([5]; 2, 10 and 50 mg QD, each of 16 time points up to 40 h after the last dose) was 91–93% and the “CNS HSD-1 inhibition (CNS formation of D3 cortisol)” value ([6]; 1 mg ABT-384 QD for 5 days) was “partial but substantial CNS HSD-1 inhibition; also recorded: Reduced CNS D3 cortisol formation”. The “intrinsic CSF D3 cortisol compared with the level attained in the absence of study drug” value ([6]; 1 mg regimen, hours 4-8 of each D4 cortisol infusion) was “approximately two- to three-fold lower”, the “CNS HSD-1 inhibition (CNS formation of D3 cortisol)” value ([6]; 2-50 mg ABT-384 QD for 5 days, through 40 h after the last dose) was “full CNS HSD-1 inhibition; also recorded: essentially complete CNS HSD-1 inhibition; also recorded: Complete blockade of D3 cortisol formation in the CNS” and the “minimum daily dose to achieve full CNS HSD-1 inhibition” value ([6]; QD dosing) was no more than 2 mg. The “adrenocorticotropic hormone or cortisol values above normal” value [7, 13] was “No subject showed adrenocorticotropic hormone or cortisol values above normal”, the “changes of clinical laboratory tests, vital signs or electrocardiography parameters” value [7, 13] was “No clinically significant changes” and the “deaths, serious adverse events, discontinuations due to adverse events” value [7, 13] was “No deaths, other serious adverse events or discontinuations due to adverse events occurred”. The tolerability ([7]; regimens of 1-50 mg ABT-384 QD for 5 days) was “well tolerated”, the “binding to and dissociation from HSD-1” value (HSD-1) was “rapid binding to, and very slow dissociation from; also recorded: rapid binding, slow dissociation kinetics” and the “distribution to the liver relative to the plasma” value [8] was “preferentially distributes to the liver”. The “distribution to the liver relative to the plasma” value [9] was “preferentially distributes to the liver”, the “decrease of ratio of urine cortisol metabolites to cortisone metabolite” value ([10]; 1-100 mg ABT-384 QD for 7 days, 24-h urine collection) was 87–97% and the “hepatic HSD-1 inhibition” value ([10]; regimens from 1 mg daily (1 mg QD for 7 days)) was “fully inhibited hepatic HSD-1; also recorded: full hepatic HSD-1 inhibition for 24 h”. For the same molecule, the “mean plasma Cmax” value [11] was 9.41 ng/mL and the tolerability [12] was “generally well tolerated”.
In the case of `O=C(O)C(O)(c1cccs1)c1cccs1` [Acid Metabolite], the “mean acid metabolite/parent AUC0-24 ratio in plasma” value ([1]; plasma) is reported as less than 20%, the “mean acid metabolite/parent Cmax ratio in plasma” value ([1]; plasma) is reported as less than 10% and the “mean metabolite/parent Cmax ratio” value ([1]; plasma, 1-50 mg QD for 5 days) is reported as 6–9%. For the same molecule, the “CSF levels as percent of the free plasma levels” value [2] was 110–150%, the “CSF levels as percent of the total plasma levels” value [2] was 3–4% and the “mean acid metabolite/parent AUC0-24 ratio in CSF” value ([2]; CSF) was 70–90%. For the same molecule, the “mean acid metabolite/parent Cmax ratio in CSF” value ([2]; CSF) was roughly 40%, the “CSF/free plasma exposure ratio” value [2] was “greater than 1” and the “mean plasma Cmax” value [11] was 0.31 ng/mL.

From publication PMC3756293 (Translational Psychiatry, 2013)
